Measured values as given in ChEMBL document CHEMBL1649111, “Restoration of susceptibility of intracellular methicillin-resistant Staphylococcus aureus to beta-lactams: comparison of strains, cells, and antibiotics” (Antimicrob Agents Chemother, 2008).
Converted amounts (≈) assume the structure as drawn.

Assays:
[1] = test system: Staphylococcus aureus; assay: Bacteriostatic activity against intracellular beta-lactamase negative methicillin-susceptible Staphylococcus aureus ATCC 25923 infected in activated human THP-1 cells assessed as decrease in bacterial growth after 24 hrs at pH 7.4; assay type: functional
In short: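 THP-1 cells activated by 24-h culture with phorbol myristate acetate 2 mg/liter, then infected like unactivated THP-1. Cloxacillin dose range in mg/liter for 24 h. CFU per mg cell protein relative to the original inoculum, n = 3. Emin and Emax extrapolated from a Hill fit (slope 1), with EC50 as total drug; static concentration by graphical interpolation.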

[2] = test system: Staphylococcus aureus; assay: Antimicrobial activity against intracellular hospital acquired methicillin-resistant Staphylococcus aureus ATCC 33591 infected in human keratinocytes assessed as increase in bacterial count from original inoculum at low compound concentration after 24 hrs at pH 7.4; assay type: functional
In short: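 Primary human skin keratinocytes or Calu-3 bronchial epithelial cells, given an inoculum of 5 × 10⁷ to 1 × 10⁸ bacteria/ml and 2 h for internalization. Post-phagocytosis load 1.5 × 10⁶ to 3.0 × 10⁶ CFU per mg cell protein. Cloxacillin dose range in mg/liter for 24 h, n = 3. Hill-derived Emin, Emax and EC50; static concentration interpolated.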

[3] = test system: Staphylococcus aureus; assay: Bacteriostatic activity against intracellular beta-lactamase negative methicillin-susceptible Staphylococcus aureus ATCC 25923 infected in human keratinocytes assessed as decrease in bacterial growth after 24 hrs at pH 7.4; assay type: functional
In short: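 Primary human skin keratinocytes or Calu-3 bronchial epithelial cells infected with MSSA ATCC 25923 at 5 × 10⁷ to 1 × 10⁸ bacteria/ml, 2 h internalization. Postphagocytosis inoculum 1.5 × 10⁶ to 3.0 × 10⁶ CFU/mg protein. Cloxacillin concentration range for 24 h; CFU/mg protein change vs. inoculum (n = 3). Hill fit gives Emin/Emax; static concentration by graphical interpolation.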

[4] = test system: Staphylococcus aureus; assay: Antimicrobial activity against intracellular beta-lactamase negative methicillin-susceptible Staphylococcus aureus ATCC 25923 infected in human Calu3 cells assessed as decrease in bacterial growth after 24 hrs at pH 7.4; assay type: functional, organism-based; settings: ATCC 25923, Calu-3, 24 h
In short: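 Calu-3 bronchial epithelial cells, grown in uncoated flasks, were infected with 5 × 10⁷ to 1 × 10⁸ bacteria/ml for 2 h, giving 1.5 × 10⁶ to 3.0 × 10⁶ CFU/mg protein after phagocytosis. Cells were then exposed 24 h to a range of cloxacillin concentrations (mg/liter). CFU change per mg protein was measured (n = 3). A Hill fit with slope 1 gave Emax and EC50, and the static concentration was interpolated.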

[5] = test system: Staphylococcus aureus; assay: Antimicrobial activity against beta-lactamase negative methicillin-susceptible Staphylococcus aureus ATCC 25923 infected in human THP-1 cells assessed as decrease in bacterial growth after 24 hrs at pH 7.4; assay type: functional, organism-based; settings: ATCC 25923, THP-1, 24 h
[6] = test system: Staphylococcus aureus; assay: Antimicrobial activity against constitutive beta-lactamase negative methicillin-resistant Staphylococcus aureus COL NRS100 by broth microdilution method at pH 7.4; assay type: functional
[7] = test system: Staphylococcus aureus; assay: Antimicrobial activity against Panton-valentine leukocidin positive community acquired methicillin-resistant Staphylococcus aureus NRS192 obtained from patient with pneumonia and septic arthritis by broth microdilution method at pH 7.4; assay type: functional
In short: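 Minimal inhibitory concentration by broth microdilution at pH 7.4, read in mg/liter. The MRSA genotype was confirmed by mecA PCR, and the SCCmec subgroup was assigned by multiplex PCR.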

[8] = test system: Staphylococcus aureus; assay: Antimicrobial activity against hospital acquired methicillin-resistant Staphylococcus aureus HMC546 by broth microdilution method at pH 5.5; assay type: functional
[9] = test system: Staphylococcus aureus; assay: Antimicrobial activity against Panton-valentine leukocidin positive community acquired methicillin-resistant Staphylococcus aureus N4042228 by broth microdilution method at pH 5.5; assay type: functional
[10] = test system: Staphylococcus aureus; assay: Antimicrobial activity against hospital acquired methicillin-resistant and vancomycin-intermediate Staphylococcus aureus NRS18 obtained from patient with wound, skin and soft tissue infection by broth microdilution method at pH 5.5; assay type: functional
[11] = test system: Staphylococcus aureus; assay: Antimicrobial activity against beta-lactamase negative methicillin-susceptible Staphylococcus aureus ATCC 25923 infected in human THP-1 cells assessed as increase in bacterial count from original inoculum at low compound concentration after 24 hrs at pH 5.5; assay type: functional
In short: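 MSSA ATCC 25923 phagocytized by unactivated THP-1 macrophages; extracellular antibiotic from about 0.01× to 100× the broth MIC at pH 5.5, with gentamicin 0.5 mg/liter to block extracellular growth. CFU per mg cell protein counted at 24 h vs. original inoculum (n = 3). A Hill equation (slope factor 1) gives Emin/Emax, extrapolated to infinitely low/high concentration. Static concentration is read by graphical interpolation.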

[12] = test system: Staphylococcus aureus; assay: Antimicrobial activity against hospital acquired methicillin-resistant and vancomycin-intermediate Staphylococcus aureus VRS2 obtained from wound, skin and soft tissue infection of patient infected in human THP-1 cells assessed as decrease in bacterial count from original inoculum at high compound concentration after 24 hrs at pH 5.5; assay type: functional
In short: (§1)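 Human THP-1 macrophages infected with each S. aureus strain. Cloxacillin added extracellularly at about 0.01× to 100× the broth MIC measured at pH 5.5, with gentamicin 0.5 mg/liter to stop extracellular growth. Incubated 24 h. CFU counted per mg cell protein as change from the post-phagocytosis inoculum, n = 3. Emin, Emax and EC50 from a Hill fit; static concentration by graphical interpolation.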

[13] = test system: Staphylococcus aureus; assay: Antimicrobial activity against hospital acquired methicillin-resistant Staphylococcus aureus HMC546 infected in human THP-1 cells assessed as decrease in bacterial growth after 24 hrs at pH 5.5; assay type: functional, organism-based; settings: HMC546, THP-1, 24 h
In short: (§2)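 Bacteria phagocytosed by unactivated human THP-1 macrophages, then incubated 24 h with extracellular antibiotic at about 0.01× to 100× the pH 5.5 broth MIC. CFU per mg cell protein counted against the original inoculum, n = 3. A Hill-equation fit (slope factor 1) gave Emin and Emax, extrapolated to infinitely low and high concentration, and EC50. Static concentration was graphically interpolated.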

[14] = test system: Staphylococcus aureus; assay: Antimicrobial activity against Panton-valentine leukocidin positive community acquired methicillin-resistant Staphylococcus aureus NRS192 obtained from patient with pneumonia and septic arthritis infected in human THP-1 cells assessed as decrease in bacterial growth after 24 hrs at pH 5.5; assay type: functional, organism-based; settings: NRS192, THP-1, 24 h; in short: as §2
[15] = test system: Staphylococcus aureus; assay: Antimicrobial activity against hospital acquired methicillin-resistant and vancomycin-intermediate Staphylococcus aureus NRS126 obtained from bloodstream infection of patient infected in human THP-1 cells assessed as decrease in bacterial growth after 24 hrs at pH 5.5; assay type: functional, organism-based; settings: NRS126, THP-1, 24 h; in short: as §2
[16] = test system: Staphylococcus aureus; assay: Antimicrobial activity against hospital acquired methicillin-resistant and vancomycin-intermediate Staphylococcus aureus VRS2 obtained from wound, skin and soft tissue infection of patient infected in human THP-1 cells assessed as decrease in bacterial growth after 24 hrs at pH 5.5; assay type: functional, cell-based; settings: VRS2, THP-1, 24 h; in short: as §1
[17] = test system: Staphylococcus aureus; assay: Bacteriostatic activity against constitutive beta-lactamase negative methicillin-resistant Staphylococcus aureus COL NRS100 infected in human THP-1 cells assessed as decrease in bacterial growth after 24 hrs at pH 5.5; assay type: functional; in short: as §1
[18] = test system: Staphylococcus aureus; assay: Bacteriostatic activity against hospital acquired methicillin-resistant and vancomycin-intermediate Staphylococcus aureus NRS126 infected in human THP-1 cells assessed as decrease in bacterial growth after 24 hrs at pH 5.5; assay type: functional; in short: as §1
[19] = test system: Staphylococcus aureus; assay: Antimicrobial activity against intracellular beta-lactamase negative methicillin-susceptible Staphylococcus aureus ATCC 25923 infected in activated human THP-1 cells assessed as increase in bacterial count from original inoculum at low compound concentration after 24 hrs at pH 7.4; assay type: functional

**Q.** Which Activity [1] does the source give for Cc1onc(-c2ccccc2Cl)c1C(=O)N[C@@H]1C(=O)N2[C@@H]1SC(C)(C)[C@@H]2C(=O)O [CLOXACILLIN] here?
**A.** Its Activity is 1.3 mg/L.

**Q.** And the log10cfu [2]?
**A.** Its log10cfu is 2.06.

**Q.** What about the Activity [3] of the same compound?
**A.** The Activity was 1.1 mg/L.

**Q.** What about the EC50 [4] of the same compound?
**A.** Its EC50 is 0.52 µg/mL (≈ 1.19 µM).

**Q.** What about the EC50 [5] of the same compound?
**A.** Its EC50 is 0.27 µg/mL (≈ 0.619 µM).

**Q.** What about the MIC [6] of the same compound?
**A.** Its MIC is over 512 µg/mL.

**Q.** What about the MIC [7] of the same compound?
**A.** The MIC was 1 µg/mL (≈ 2.29 µM).

**Q.** And the MIC [8]?
**A.** The MIC was 0.25 µg/mL (≈ 0.574 µM).

**Q.** What about the MIC [9] of the same compound?
**A.** Its MIC is 0.03 µg/mL (≈ 0.0688 µM).

**Q.** And the MIC [10]?
**A.** The MIC was 0.06 µg/mL (≈ 0.138 µM).

**Q.** What about the log10cfu [11] of the same compound?
**A.** Its log10cfu is 1.96.

**Q.** What about the log10cfu [12] of the same compound?
**A.** The log10cfu was 0.78.

**Q.** And the EC50 [13]?
**A.** The EC50 was 5.67 ×MIC.

**Q.** And the EC50 [14]?
**A.** The EC50 was 6.07 ×MIC.

**Q.** And the EC50 [15]?
**A.** The EC50 was 5.33 ×MIC.

**Q.** What about the EC50 [16] of the same compound?
**A.** Its EC50 is 3.63 ×MIC.

**Q.** What about the Activity [17] of the same compound?
**A.** Its Activity is 8.31 ×MIC.

**Q.** What about the Activity [18] of the same compound?
**A.** The Activity was 20.9 ×MIC.

**Q.** And the log10cfu [19]?
**A.** The log10cfu was 3.05.
